HNF4A DNA FP – change in binding of human HNF4A to DNA, primary screen, biochemical, fluorescence polarization, FITC-DNA; 1 h; Hepatocyte nuclear factor 4-alpha (Homo sapiens), P41235; AID 1224865, 2016; activity change, % at 10 µM; hit rate 0.3% among 360,000; in the data active = activity change above about 30%, passing the limit was not always enough
Target sequence (P41235 whole entry, looked up): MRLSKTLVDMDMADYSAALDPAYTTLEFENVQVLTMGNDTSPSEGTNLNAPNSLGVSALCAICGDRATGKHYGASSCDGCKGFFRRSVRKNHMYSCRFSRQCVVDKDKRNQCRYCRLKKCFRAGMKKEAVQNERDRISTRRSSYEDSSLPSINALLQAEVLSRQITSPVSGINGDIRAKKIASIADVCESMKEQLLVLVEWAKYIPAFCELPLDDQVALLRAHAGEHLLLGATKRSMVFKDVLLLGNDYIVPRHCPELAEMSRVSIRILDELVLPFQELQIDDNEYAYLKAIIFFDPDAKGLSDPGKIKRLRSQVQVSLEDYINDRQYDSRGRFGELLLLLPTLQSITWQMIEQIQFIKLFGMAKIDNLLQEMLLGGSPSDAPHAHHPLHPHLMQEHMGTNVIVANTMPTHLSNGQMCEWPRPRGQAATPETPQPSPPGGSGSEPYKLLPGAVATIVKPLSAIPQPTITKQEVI
IDE cell activ – human IDE activators in live cells, primary screen, fluorescence polarization, HEK cells, FAbeta-B substrate | FAbeta-B cleavage; 0% vehicle, 100% cell-free pure enzyme wells | activation, % at 5.96 µM | hit rate 0.073% among 340,000 | AID 493087, 2011;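 active = activation above the mean of all tested compounds plus 3 SD, set per screening campaign, cut at about 17% in these data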
TPT1 inh – Candida albicans TPT1 enzyme inhibitors, primary screen, biochemical, fluorescence polarization. recombinant caTPT1, FP RNA substrate dephosphorylation. inhibition, % at 5 µM. hit rate 0.81% among 300,000;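 active = inhibition above the mean of all tested compounds plus 3 SD, set per screening campaign, cut at about 24% in these data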;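 also: plate controls were DMSO alone for no effect and ferristatin control at 100 nM for full effect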
Tb MetRS inh – T. brucei MetRS inhibitors, primary screen, biochemical, luminescence; purified T. brucei MetRS, ATP depletion, Kinase-Glo luminescence; hit rate 0.4% among 360,000; AID 624268, 2012; inhibition, % at 11.9 µM; methionyl-tRNA synthetase (Trypanosoma brucei brucei);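 active = inhibition above a per-plate cutoff of the control wells' mean inhibition plus 3 SD, cut at about 5.5% in these data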;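 also: 0% = DMSO wells median and 100% = median of wells with control inhibitor compound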
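technique = Kinase-Glo luminescence, ATP depletion format | system = purified MetRS (methionyl-tRNA synthetase) enzyme from Trypanosoma brucei | timing = 15 min preincubation, 2 h reaction, all 25 °C | evaluation = percent inhibition versus plate control medians | dosing = single dose, 11.9 µM final nominal, 0.9% final DMSO | also added = substrates ATP, L-methionine and bulk Escherichia coli tRNA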
CSN deneddyl inh – inhibitors of CSN-mediated cullin deneddylation, primary screen, biochemical, fluorescence polarization, uHTS; COP9 signalosome complex subunit 5 (Homo sapiens), Q92905; Purified CSN, SCF-Nedd8-OG deneddylation; inhibition, % at 12.5 µM; hit rate 0.38% among 360,000;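 active = pattern-corrected inhibition above about 35%, with an unprinted fluorescence ratio check between 0.5 and 1.5, limit read from the data, passing the limit was not always enough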;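 also: 0% = enzyme with substrate and 100% = substrate without enzyme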
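Detection – fluorescence polarization · System – HEK293T-derived human Csn5 enzyme · Controls – substrate-only high control, full reaction low control · Timing – 90 min, room temperature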
IDE cell inh – human IDE inhibitors in live cells, primary screen, fluorescence polarization, HEK cells, FAbetaB substrate. Insulin-degrading enzyme (Homo sapiens), P14735. FAbetaB cleavage. inhibition, % at 5.59 µM. hit rate 0.41% among 320,000. AID 434962, 2010;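 active = percent inhibition above the average of all tested compounds plus 3 SD, set per screening campaign, cut at about 16% in these data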;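 also: IDE supplied by intact live HEK cells; FP after avidin binding of uncleaved biotin substrate so inhibition keeps polarization high; 0% = DMSO wells and 100% = 60 µM reference IDE inhibitor Ii1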
TbMetRS confirm – T. brucei MetRS inhibitors, confirmation, biochemical, luminescence | hit rate 93% among 1,400 | shares compounds with Tb MetRS inh | inhibition, % at 11.9 µM | T. brucei MetRS enzyme, luminescence (ATP depletion) | AID 624412, 2012; in the data active = inhibition above about 7%
Jurkat cytotox – Jurkat T cell cytotoxicity, cytotoxicity control for T. brucei MetRS inhibitor project, luminescence, high throughput | shares compounds with Tb MetRS inh | Jurkat cells viability, ATP luminescence | inhibition, % at 8.3 µM | hit rate 12% among 1,400 | AID 624413, 2012; in the data active = inhibition above about 15%;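 also: 0% = vehicle and 100% = reference inhibitor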
Tb MetRS inh FP – T. brucei MetRS inhibitors, orthogonal assay for T. brucei MetRS inhibitor project, biochemical, fluorescence polarization | hit rate 44% among 1,400 | shares compounds with Tb MetRS inh | inhibition, % at 11.9 µM | purified T. brucei MetRS; in the data active = inhibition above about 17%;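 also: 0% = vehicle wells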
* = called active by the depositor; x = no result given; ! = not confirmed by another sample. An excerpt weighted towards active compounds, which were near 1.7% of everything screened.

SMILES	HNF4A DNA FP	IDE cell activ	TPT1 inh	Tb MetRS inh	CSN deneddyl inh	IDE cell inh	TbMetRS confirm	Jurkat cytotox	Tb MetRS inh FP
CN(c1ccccc1)S(=O)(=O)c1cccc(NC(=O)c2ccc(Cl)c([N+](=O)[O-])c2)c1	1	1	x	3	0	3	x	x	x
Nc1nnc(COc2ccc(Br)cc2Br)s1	-3	1	0	21*	8	-1	42*	4	20*
CCN(CC)S(=O)(=O)c1ccc(C)c(NS(=O)(=O)c2cc(/C=C/C(=O)O)cc(OC)c2OC)c1	3	8	-3	0	-4	5	x	x	x
COc1cccc(N=C2SC(CC(=O)Nc3ccccc3)C(=O)N2Cc2ccccn2)c1 (stereo not given)	6	5	-2	6.6*	-10	-1	11*	3	9
O=C1C=CC(=O)N1	5	-7	0	-1	-7	0	x	x	x
CS(=O)(=O)Cc1nc2ccccc2n1CC(=O)Nc1cccc(S(=O)(=O)N2CCCC2)c1	2	7	x	10*	0	x	33*	0	10
NS(=O)(=O)c1cccc(NC(=O)CSc2nc3ccccc3[nH]2)c1	0	-4	2	7.8*	5	10	16*	2	10
CC(=O)Nc1ccccc1OCC(=O)NC1CCCCC1C (stereo not given)	1	4	x	0	-2	6	x	x	x
NS(=O)(=O)c1cccc(NC(=O)Cc2ccc(Cl)c(Cl)c2)c1	4	-1	1	12*	-1	-3	19*	6	12
COc1ccc(OC)c(-n2c(SCC(=O)NCc3ccco3)nnc2-c2c[nH]c3ccccc23)c1	1	0	0	9.5*	-1	1	21*	5	12
CCCCCCC(=O)Nc1cc2c(C)cc(=O)oc2cc1C	2	0	-3	-2	1	10	x	x	x
Cc1ccc(Oc2nccc(-c3ccc(Cl)cc3)n2)cc1	-10	-2	-3	0	-9	4	x	x	x
Cn1nc(C(F)(F)F)c(-c2ccc(Br)cc2)c1NC(=O)Nc1ccc(F)cc1F	-1	10	1	25*	-3	3	54*	15	31*
O=C(Cc1nc2ccccc2[nH]1)c1ccc(Br)cc1	-1	-3	6	11*	5	0	2	10	6
O=C(COC(=O)/C=C/c1ccc([N+](=O)[O-])cc1)NCC1CCCCC1	0	3	x	0	3	1	x	x	x
CSCCC(NC(=O)c1cccc(C)c1)C(=O)NCc1cccs1 (stereo not given)	-3	-1	x	0	-2	0	x	x	x
O=C(NCc1cc(Cl)cc(Cl)c1)c1ccc2nc([C@@H]3O[C@H](CO)[C@@H](O)[C@H]3O)[nH]c2c1	4	x	x	11*	-3	x	45*	-2	25*
COc1cccc(/C=N/Nc2nc3ccccc3[nH]2)c1O	0	3	-4	8.8*	-3	-1	10*	96*	7
COc1cc(/C=N/Nc2snc(SC)c2C#N)ccc1O	0	3	1	0	-1	3	x	x	x
CCN(CC)c1ccc(-n2c(O)c(C=C3N=c4ccccc4=N3)sc2=S)cc1	-2	-4	1	0	-2	-2	x	x	x
Cc1cc2oc(C(=O)Nc3ccc(S(=O)(=O)Nc4nccs4)cc3)cc(=O)c2cc1Cl	-7	-5	1	1	6	12	x	x	x
COC(=O)N1CCC2CC1c1c(Cl)cccc12 (stereo not given)	1	x	x	-1	-4	x	x	x	x
O=C(C1CCCCC1)N1CCC(c2nc3ccccc3[nH]2)CC1	-2	7	0	1	0	-1	x	x	x
COc1ccc(N2CCN(C(=O)CSc3nnc(NC(=O)C4CC4)s3)CC2)cc1	-7	0	-3	0	1	2	x	x	x
Cc1ccc(NC(=O)CN2CC(C)SC2=NC2CCCCC2)cc1 (stereo not given)	1	11	2	12*!	4	0	25*	4	6
SMILES	HNF4A DNA FP	IDE cell activ	TPT1 inh	Tb MetRS inh	CSN deneddyl inh	IDE cell inh	TbMetRS confirm	Jurkat cytotox	Tb MetRS inh FP
CCOc1ccc2nc(S(=O)(=O)NC(=O)C3(C)CCN3C(=O)c3cccc(F)c3)sc2c1 (stereo not given)	4	x	x	0	-3	x	x	x	x
COc1ccc(CNC(=O)CCC(=O)Nc2ccc(Cl)cc2)cc1	0	-2	1	7.1*	-4	0	17*	-1	6
Nc1cc(C(=O)OCC(=O)NCCNC(=O)COC(=O)c2ccc(Cl)c(N)c2)ccc1Cl	2	4	-1	11*	6	-3	30*	-2	8
Cc1ccc(NC(=O)CSCc2cc(=O)n3cc(C)sc3n2)cc1	-1	-1	-2	0	4	5	x	x	x
O=c1c(Cc2ccc(Cl)cc2Cl)c(O)ccn1CCCN1CCOCC1	-1	7	0	32*	-3	3	51*	-3	20*
CCOc1cccc2sc(N(CCN(C)C)C(=O)c3ccc(Br)s3)nc12	-1	1	1	-1	3	2	x	x	x
O=C(NCc1nc2ccccc2[nH]1)C1=C[C@@H](c2ccc(C(F)(F)F)cc2)C[C@@H](OCc2ccc(CO)cc2)O1	-4	-4	-1	37*	-1	-6	79*	-1	49*

Source: PubChem (several laboratories)
